Data from ChEMBL document CHEMBL1649362, “Cytotoxic triterpenoids from Maytenus retusa” (J Nat Prod, 2010).

test system: HL-60; assay: Cytotoxicity against human HL60 cells at 30 uM after 48 hrs by MTT assay; assay type: functional; conditions: HL-60, 48 h
Procedure, shortened: (§1)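 HL60 cells (ATCC) grown in RPMI with 10% FBS and seeded at 10 000 cells/well. After 48 h exposure, MTT added (0.5 mg/mL final) for 3 h at 37 °C. Formazan dissolved in SDS-HCl (20% SDS, 0.02 M HCl) and read at 570 nm. IC50 obtained by nonlinear regression.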

SMILES	inhibition at 30 µM
CC1=C2C3C(=O)C=C4C(=CC(=O)C(O)=C4C)[C@]3(C)CC[C@@]2(C)[C@@H]2C[C@@H](C)C(=O)C[C@]2(C)C1 (some centres undefined)	51%
COc1c(O)cc2c(c1C(=O)O)C(=O)C=C1[C@@]2(C)CC[C@@]2(C)[C@@H]3C[C@@H](C)C(=O)C[C@]3(C)CC[C@]12C	59%
COC(=O)[C@]1(C)CC[C@]2(C)CC[C@]3(C)C4CC(=O)c5cc(O)c(O)cc5[C@]4(C)CC[C@@]3(C)[C@@H]2C1 (some centres undefined)	65%
CC1=C(O)C(=O)C=C2C1=CC=C1[C@@]2(C)CC[C@@]2(C)[C@@H]3C[C@@](C)(O)C(=O)C[C@]3(C)CC[C@]12C	90%
Cc1c(O)c(O)cc2c1C(=O)C=C1[C@@]2(C)CC[C@@]2(C)[C@@H]3C[C@@H](C)C(=O)C[C@]3(C)CC[C@]12C [6-OXOTINGENOL]	100%
CC1=C(O)C(=O)C=C2C1=CC=C1[C@@]2(C)CC[C@@]2(C)[C@@H]3C[C@](C)(O)C(=O)C[C@]3(C)CC[C@]12C [20ALPHA-HYDROXYTINGENONE]	87%
COC(=O)[C@@]1(C)C[C@@H]2[C@@](C)(CC[C@]3(C)C4=CC=C5C(=CC(=O)C(O)=C5C)[C@]4(C)CC[C@@]23C)CC1=O [21-OXOPRISTIMERINE]	100%
CC1=C(O)C(=O)C=C2C1=CC(=O)[C@@H]1[C@@]2(C)CC[C@@]2(C)[C@@H]3C[C@@H](C)C(=O)C[C@]3(C)CC[C@]12C [AMAZOQUINONE]	100%

test system: MCF7; assay: Cytotoxicity against human MCF7 cells after 48 hrs by MTT assay; assay type: functional, cell-based; conditions: MCF7, 48 h
Procedure, shortened: (§2)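 MCF-7 cells (ATCC) maintained in DMEM with 10% FBS and plated at 10 000 cells/well. MTT (0.5 mg/mL final) then incubated 3 h at 37 °C. Formazan solubilized in 20% SDS/0.02 M HCl and absorbance read at 570 nm. IC50 from nonlinear regression.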

SMILES	IC50
CC1=C(O)C(=O)C=C2C1=CC=C1[C@@]2(C)CC[C@@]2(C)[C@@H]3C[C@@](C)(O)C(=O)C[C@]3(C)CC[C@]12C	1400 nM
CC1=C(O)C(=O)C=C2C1=CC=C1[C@@]2(C)CC[C@@]2(C)[C@@H]3C[C@](C)(O)C(=O)C[C@]3(C)CC[C@]12C [20ALPHA-HYDROXYTINGENONE]	4700 nM
COC(=O)[C@@]1(C)C[C@@H]2[C@@](C)(CC[C@]3(C)C4=CC=C5C(=CC(=O)C(O)=C5C)[C@]4(C)CC[C@@]23C)CC1=O [21-OXOPRISTIMERINE]	10000 nM

test system: HL-60; assay: Cytotoxicity against human HL60 cells at 1 uM after 48 hrs by MTT assay; assay type: functional; conditions: HL-60, 48 h; procedure, shortened: as §1

SMILES	inhibition at 1 µM
CC1=C2C3C(=O)C=C4C(=CC(=O)C(O)=C4C)[C@]3(C)CC[C@@]2(C)[C@@H]2C[C@@H](C)C(=O)C[C@]2(C)C1 (some centres undefined)	0%
COc1c(O)cc2c(c1C(=O)O)C(=O)C=C1[C@@]2(C)CC[C@@]2(C)[C@@H]3C[C@@H](C)C(=O)C[C@]3(C)CC[C@]12C	78%
COC(=O)[C@]1(C)CC[C@]2(C)CC[C@]3(C)C4CC(=O)c5cc(O)c(O)cc5[C@]4(C)CC[C@@]3(C)[C@@H]2C1 (some centres undefined)	35%
CC1=C(O)C(=O)C=C2C1=CC=C1[C@@]2(C)CC[C@@]2(C)[C@@H]3C[C@@](C)(O)C(=O)C[C@]3(C)CC[C@]12C	80%
Cc1c(O)c(O)cc2c1C(=O)C=C1[C@@]2(C)CC[C@@]2(C)[C@@H]3C[C@@H](C)C(=O)C[C@]3(C)CC[C@]12C [6-OXOTINGENOL]	45%
CC1=C(O)C(=O)C=C2C1=CC=C1[C@@]2(C)CC[C@@]2(C)[C@@H]3C[C@](C)(O)C(=O)C[C@]3(C)CC[C@]12C [20ALPHA-HYDROXYTINGENONE]	25%
COC(=O)[C@@]1(C)C[C@@H]2[C@@](C)(CC[C@]3(C)C4=CC=C5C(=CC(=O)C(O)=C5C)[C@]4(C)CC[C@@]23C)CC1=O [21-OXOPRISTIMERINE]	0%
CC1=C(O)C(=O)C=C2C1=CC(=O)[C@@H]1[C@@]2(C)CC[C@@]2(C)[C@@H]3C[C@@H](C)C(=O)C[C@]3(C)CC[C@]12C [AMAZOQUINONE]	66%

test system: MCF7; assay: Cytotoxicity against human MCF7 cells at 1 uM after 48 hrs by MTT assay; assay type: functional; conditions: MCF7, 48 h; procedure, shortened: as §2

SMILES	inhibition at 1 µM
CC1=C2C3C(=O)C=C4C(=CC(=O)C(O)=C4C)[C@]3(C)CC[C@@]2(C)[C@@H]2C[C@@H](C)C(=O)C[C@]2(C)C1 (some centres undefined)	9%
COc1c(O)cc2c(c1C(=O)O)C(=O)C=C1[C@@]2(C)CC[C@@]2(C)[C@@H]3C[C@@H](C)C(=O)C[C@]3(C)CC[C@]12C	15%
COC(=O)[C@]1(C)CC[C@]2(C)CC[C@]3(C)C4CC(=O)c5cc(O)c(O)cc5[C@]4(C)CC[C@@]3(C)[C@@H]2C1 (some centres undefined)	4%
CC1=C(O)C(=O)C=C2C1=CC=C1[C@@]2(C)CC[C@@]2(C)[C@@H]3C[C@@](C)(O)C(=O)C[C@]3(C)CC[C@]12C	21%
Cc1c(O)c(O)cc2c1C(=O)C=C1[C@@]2(C)CC[C@@]2(C)[C@@H]3C[C@@H](C)C(=O)C[C@]3(C)CC[C@]12C [6-OXOTINGENOL]	10%
CC1=C(O)C(=O)C=C2C1=CC=C1[C@@]2(C)CC[C@@]2(C)[C@@H]3C[C@](C)(O)C(=O)C[C@]3(C)CC[C@]12C [20ALPHA-HYDROXYTINGENONE]	14%
COC(=O)[C@@]1(C)C[C@@H]2[C@@](C)(CC[C@]3(C)C4=CC=C5C(=CC(=O)C(O)=C5C)[C@]4(C)CC[C@@]23C)CC1=O [21-OXOPRISTIMERINE]	0%
CC1=C(O)C(=O)C=C2C1=CC(=O)[C@@H]1[C@@]2(C)CC[C@@]2(C)[C@@H]3C[C@@H](C)C(=O)C[C@]3(C)CC[C@]12C [AMAZOQUINONE]	10%

test system: MCF7; assay: Cytotoxicity against human MCF7 cells at 30 uM after 48 hrs by MTT assay; assay type: functional; conditions: MCF7, 48 h; procedure, shortened: as §2

SMILES	inhibition at 30 µM
CC1=C2C3C(=O)C=C4C(=CC(=O)C(O)=C4C)[C@]3(C)CC[C@@]2(C)[C@@H]2C[C@@H](C)C(=O)C[C@]2(C)C1 (some centres undefined)	5%
COc1c(O)cc2c(c1C(=O)O)C(=O)C=C1[C@@]2(C)CC[C@@]2(C)[C@@H]3C[C@@H](C)C(=O)C[C@]3(C)CC[C@]12C	11%
COC(=O)[C@]1(C)CC[C@]2(C)CC[C@]3(C)C4CC(=O)c5cc(O)c(O)cc5[C@]4(C)CC[C@@]3(C)[C@@H]2C1 (some centres undefined)	44%
CC1=C(O)C(=O)C=C2C1=CC=C1[C@@]2(C)CC[C@@]2(C)[C@@H]3C[C@@](C)(O)C(=O)C[C@]3(C)CC[C@]12C	100%
Cc1c(O)c(O)cc2c1C(=O)C=C1[C@@]2(C)CC[C@@]2(C)[C@@H]3C[C@@H](C)C(=O)C[C@]3(C)CC[C@]12C [6-OXOTINGENOL]	17%
CC1=C(O)C(=O)C=C2C1=CC=C1[C@@]2(C)CC[C@@]2(C)[C@@H]3C[C@](C)(O)C(=O)C[C@]3(C)CC[C@]12C [20ALPHA-HYDROXYTINGENONE]	100%
COC(=O)[C@@]1(C)C[C@@H]2[C@@](C)(CC[C@]3(C)C4=CC=C5C(=CC(=O)C(O)=C5C)[C@]4(C)CC[C@@]23C)CC1=O [21-OXOPRISTIMERINE]	91%
CC1=C(O)C(=O)C=C2C1=CC(=O)[C@@H]1[C@@]2(C)CC[C@@]2(C)[C@@H]3C[C@@H](C)C(=O)C[C@]3(C)CC[C@]12C [AMAZOQUINONE]	18%

test system: MCF7; assay: Cytotoxicity against human MCF7 cells at 10 uM after 48 hrs by MTT assay; assay type: functional; conditions: MCF7, 48 h; procedure, shortened: as §2

SMILES	inhibition at 10 µM
CC1=C2C3C(=O)C=C4C(=CC(=O)C(O)=C4C)[C@]3(C)CC[C@@]2(C)[C@@H]2C[C@@H](C)C(=O)C[C@]2(C)C1 (some centres undefined)	11%
COc1c(O)cc2c(c1C(=O)O)C(=O)C=C1[C@@]2(C)CC[C@@]2(C)[C@@H]3C[C@@H](C)C(=O)C[C@]3(C)CC[C@]12C	17%
COC(=O)[C@]1(C)CC[C@]2(C)CC[C@]3(C)C4CC(=O)c5cc(O)c(O)cc5[C@]4(C)CC[C@@]3(C)[C@@H]2C1 (some centres undefined)	0%
CC1=C(O)C(=O)C=C2C1=CC=C1[C@@]2(C)CC[C@@]2(C)[C@@H]3C[C@@](C)(O)C(=O)C[C@]3(C)CC[C@]12C	100%
Cc1c(O)c(O)cc2c1C(=O)C=C1[C@@]2(C)CC[C@@]2(C)[C@@H]3C[C@@H](C)C(=O)C[C@]3(C)CC[C@]12C [6-OXOTINGENOL]	8%
CC1=C(O)C(=O)C=C2C1=CC=C1[C@@]2(C)CC[C@@]2(C)[C@@H]3C[C@](C)(O)C(=O)C[C@]3(C)CC[C@]12C [20ALPHA-HYDROXYTINGENONE]	85%
COC(=O)[C@@]1(C)C[C@@H]2[C@@](C)(CC[C@]3(C)C4=CC=C5C(=CC(=O)C(O)=C5C)[C@]4(C)CC[C@@]23C)CC1=O [21-OXOPRISTIMERINE]	32%
CC1=C(O)C(=O)C=C2C1=CC(=O)[C@@H]1[C@@]2(C)CC[C@@]2(C)[C@@H]3C[C@@H](C)C(=O)C[C@]3(C)CC[C@]12C [AMAZOQUINONE]	16%

test system: HL-60; assay: Cytotoxicity against human HL60 cells at 10 uM after 48 hrs by MTT assay; assay type: functional; conditions: HL-60, 48 h; procedure, shortened: as §1

SMILES	inhibition at 10 µM
CC1=C2C3C(=O)C=C4C(=CC(=O)C(O)=C4C)[C@]3(C)CC[C@@]2(C)[C@@H]2C[C@@H](C)C(=O)C[C@]2(C)C1 (some centres undefined)	0%
COc1c(O)cc2c(c1C(=O)O)C(=O)C=C1[C@@]2(C)CC[C@@]2(C)[C@@H]3C[C@@H](C)C(=O)C[C@]3(C)CC[C@]12C	57%
COC(=O)[C@]1(C)CC[C@]2(C)CC[C@]3(C)C4CC(=O)c5cc(O)c(O)cc5[C@]4(C)CC[C@@]3(C)[C@@H]2C1 (some centres undefined)	64%
CC1=C(O)C(=O)C=C2C1=CC=C1[C@@]2(C)CC[C@@]2(C)[C@@H]3C[C@@](C)(O)C(=O)C[C@]3(C)CC[C@]12C	89%
Cc1c(O)c(O)cc2c1C(=O)C=C1[C@@]2(C)CC[C@@]2(C)[C@@H]3C[C@@H](C)C(=O)C[C@]3(C)CC[C@]12C [6-OXOTINGENOL]	85%
CC1=C(O)C(=O)C=C2C1=CC=C1[C@@]2(C)CC[C@@]2(C)[C@@H]3C[C@](C)(O)C(=O)C[C@]3(C)CC[C@]12C [20ALPHA-HYDROXYTINGENONE]	100%
COC(=O)[C@@]1(C)C[C@@H]2[C@@](C)(CC[C@]3(C)C4=CC=C5C(=CC(=O)C(O)=C5C)[C@]4(C)CC[C@@]23C)CC1=O [21-OXOPRISTIMERINE]	88%
CC1=C(O)C(=O)C=C2C1=CC(=O)[C@@H]1[C@@]2(C)CC[C@@]2(C)[C@@H]3C[C@@H](C)C(=O)C[C@]3(C)CC[C@]12C [AMAZOQUINONE]	61%

test system: HL-60; assay: Cytotoxicity against human HL60 cells after 48 hrs by MTT assay; assay type: functional, cell-based; conditions: HL-60, 48 h; procedure, shortened: as §1

SMILES	IC50
CC1=C(O)C(=O)C=C2C1=CC=C1[C@@]2(C)CC[C@@]2(C)[C@@H]3C[C@@](C)(O)C(=O)C[C@]3(C)CC[C@]12C	200 nM
CC1=C(O)C(=O)C=C2C1=CC=C1[C@@]2(C)CC[C@@]2(C)[C@@H]3C[C@](C)(O)C(=O)C[C@]3(C)CC[C@]12C [20ALPHA-HYDROXYTINGENONE]	400 nM
COC(=O)[C@@]1(C)C[C@@H]2[C@@](C)(CC[C@]3(C)C4=CC=C5C(=CC(=O)C(O)=C5C)[C@]4(C)CC[C@@]23C)CC1=O [21-OXOPRISTIMERINE]	1400 nM
